# Measurements gathered from unrelated publications.
# Protocols differ between the studies behind these lines.
# Medium: plasma
Compound,species,route,dose,notes,bioavailability [%]
COc1ncccc1-c1cnn2ccc(N3CCN(C(=O)OC(C)C)CC3)nc12,rat,oral,10 mg/kg,,50
O=C(Nc1cccnn1)N1CCN([C@@H]2CCOc3cc(C(F)(F)F)ccc32)CC1,male Sprague-Dawley rat,oral,0.3 mg/kg,,41
CN(C)C(=O)Oc1cc(OC(=O)N(C)C)cc(-c2cc3ccc(O)cc3o2)c1,male rat,oral,5 mg/kg,,3.01
O=C([O-])C(=O)[O-].[NH-][C@@H]1CCCC[C@H]1[NH-].[Pt+4] (relative stereo),rat,intravenous,5 mg/kg,,100
CS(=O)(=O)Nc1ccc(-c2ccnc(Nc3ccc(-n4ccnn4)cc3)n2)cc1,Sprague-Dawley rat,oral,2 mg/kg,,5
CCC[C@@](N)(CO)CCc1ccc(OCCCCCC(C)C)cc1,rat,oral,30 mg/kg,,35
C#Cc1ccc2c(c1)C(c1ccccn1)=NCc1c(-c3cnco3)ncn1-2,male Sprague-Dawley rat,intraperitoneal,10 mg/kg,,69
Cc1cnc(N2CC3(CCOCC3)C2)c(C(=O)Nc2ccc(C(=O)N3CCc4cc(C(=O)Nc5c(C)cccc5F)sc4-c4ccccc43)cc2)c1,rat,inhaled,2.7 mg/kg,single dose,< 3
Cc1ncc(C)n2nc(/C=C/c3nc(N4CCCC4)cc(N4CCOCC4)n3)nc12,male Sprague-Dawley rat,oral,0.3 mg/kg,,33
[2H]C([2H])(c1cc(F)c(F)cc1F)n1c(=O)n(Cc2ncn(C)n2)c(=O)[nH]/c1=N\c1cc2cn(C)nc2cc1Cl,male Sprague-Dawley rat,oral,25 mg/kg,,117
N=c1c2c(-c3ccccc3)c(-c3ccccc3)n(Cc3ccccc3)c2ncn1[C@H]1CC[C@H](O)CC1,male Sprague-Dawley rat,oral,2 mg/kg,single dose,> 80
Cl.Cl.O=C(CCN1CCCCC1)c1ccc(-c2ccc(C(=O)CCN3CCCCC3)cc2)cc1,Sprague-Dawley rat,oral,100 mg/kg,,24.2
Cn1cnc(Cn2c(=O)[nH]/c(=N\c3cc4cn(C)nc4cc3Cl)n(Cc3cc(F)c(F)cc3F)c2=O)n1,male Sprague-Dawley rat,oral,25 mg/kg,,129
